Measurements published in ChEMBL document CHEMBL1132477, “Design and synthesis of novel alpha(1)(a) adrenoceptor-selective antagonists. 2. Approaches to eliminate opioid agonist metabolites via modification of linker and 4-methoxycarbonyl-4-phenylpiperidine moiety” (J Med Chem, 1999).

Experiments:
[1] = molecular target: T1, Alpha-1D adrenergic receptor (Homo sapiens, UniProt P25100); assay: In vitro binding affinity against alpha-1D adrenergic receptor (cloned human).
T1 sequence (P25100 whole entry): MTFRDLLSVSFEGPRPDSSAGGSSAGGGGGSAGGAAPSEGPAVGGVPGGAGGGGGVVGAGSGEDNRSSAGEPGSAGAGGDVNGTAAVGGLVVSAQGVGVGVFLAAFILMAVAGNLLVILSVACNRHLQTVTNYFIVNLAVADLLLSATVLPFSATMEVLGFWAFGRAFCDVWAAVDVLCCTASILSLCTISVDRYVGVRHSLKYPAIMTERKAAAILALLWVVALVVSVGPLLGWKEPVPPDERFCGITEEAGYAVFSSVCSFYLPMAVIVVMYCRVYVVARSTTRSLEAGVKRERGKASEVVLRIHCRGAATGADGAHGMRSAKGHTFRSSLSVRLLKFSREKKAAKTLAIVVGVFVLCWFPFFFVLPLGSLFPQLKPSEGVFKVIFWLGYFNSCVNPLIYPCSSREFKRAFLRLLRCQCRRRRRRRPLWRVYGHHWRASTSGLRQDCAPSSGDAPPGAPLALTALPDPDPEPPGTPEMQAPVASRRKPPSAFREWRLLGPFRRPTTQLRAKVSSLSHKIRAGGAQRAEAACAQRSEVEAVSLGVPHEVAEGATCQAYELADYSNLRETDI

[2] = Plasma half life in dog; format: ADME, organism-based, Canis lupus familiaris
Rattus norvegicus [3] = organism: Rattus norvegicus; assay: Antagonism against phenylephrine induced contractions in rat prostate.; format: functional, Prostate gland
Canis familiaris [4] = organism: Canis familiaris; assay: Potency to inhibit phenylephrine induced intraurethral pressure in dog.; format: functional, Canis lupus familiaris, Urethra
Outline: (§1)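 In dogs, diastolic blood pressure and intraurethral pressure were stimulated with phenylephrine. Antagonist potency was expressed as Kb in µg/kg.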

[5] = Plasma half life in rat; format: ADME, organism-based
Rattus norvegicus [6] = organism: Rattus norvegicus; assay: Dose required to inhibit 50% of contractile responses induced by phenylephrine in rat prostate.; format: functional, Prostate gland
[7] = Bioavailability in dog; format: ADME, organism-based, Canis lupus familiaris; conditions: in vivo
[8] = molecular target: T2, Alpha-1B adrenergic receptor (Homo sapiens, UniProt P35368); assay: In vitro binding affinity against Alpha-1B adrenergic receptor cloned from human.
T2 sequence (P35368 whole entry): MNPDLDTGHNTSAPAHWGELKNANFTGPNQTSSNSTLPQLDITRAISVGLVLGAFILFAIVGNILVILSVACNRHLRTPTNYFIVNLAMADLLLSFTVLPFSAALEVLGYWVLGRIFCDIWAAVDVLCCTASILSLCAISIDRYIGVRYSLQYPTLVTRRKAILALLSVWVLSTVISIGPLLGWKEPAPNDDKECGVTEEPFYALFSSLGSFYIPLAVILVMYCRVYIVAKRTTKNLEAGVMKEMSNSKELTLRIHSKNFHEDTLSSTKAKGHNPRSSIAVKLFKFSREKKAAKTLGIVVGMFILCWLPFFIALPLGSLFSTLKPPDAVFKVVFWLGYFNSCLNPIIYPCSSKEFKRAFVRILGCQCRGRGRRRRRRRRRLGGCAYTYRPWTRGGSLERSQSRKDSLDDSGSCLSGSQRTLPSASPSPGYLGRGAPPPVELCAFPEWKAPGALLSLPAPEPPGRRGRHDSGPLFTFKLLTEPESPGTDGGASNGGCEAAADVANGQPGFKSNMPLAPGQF

Rattus norvegicus [9] = organism: Rattus norvegicus; assay: Duration of action in rat; format: ADME, organism-based; conditions: in vivo
Mu-type opioid receptor = Mu-type opioid receptor (Mus musculus, UniProt P42866); assay: Binding affinity against opioid receptor
Rattus norvegicus [10] = organism: Rattus norvegicus; assay: Antagonism against norepinephrine induced contractions in rat aorta.; format: functional
Canis familiaris [11] = organism: Canis familiaris; assay: Potency to inhibit phenylephrine induced diastolic blood pressure in dog.; format: functional, Canis lupus familiaris, Artery
Outline: as §1

[12] = molecular target: Adrenergic receptor alpha-1 (Homo sapiens) (UniProt P35348+P25100+P35368); assay: Selectivity ratio( alpha-1b,1d/alpha1a); format: protein assay
[13] = molecular target: T3, Alpha-1A adrenergic receptor (Homo sapiens, UniProt P35348); assay: In vitro binding affinity against alpha-1A adrenergic receptor of human clones
T3 sequence (P35348 whole entry): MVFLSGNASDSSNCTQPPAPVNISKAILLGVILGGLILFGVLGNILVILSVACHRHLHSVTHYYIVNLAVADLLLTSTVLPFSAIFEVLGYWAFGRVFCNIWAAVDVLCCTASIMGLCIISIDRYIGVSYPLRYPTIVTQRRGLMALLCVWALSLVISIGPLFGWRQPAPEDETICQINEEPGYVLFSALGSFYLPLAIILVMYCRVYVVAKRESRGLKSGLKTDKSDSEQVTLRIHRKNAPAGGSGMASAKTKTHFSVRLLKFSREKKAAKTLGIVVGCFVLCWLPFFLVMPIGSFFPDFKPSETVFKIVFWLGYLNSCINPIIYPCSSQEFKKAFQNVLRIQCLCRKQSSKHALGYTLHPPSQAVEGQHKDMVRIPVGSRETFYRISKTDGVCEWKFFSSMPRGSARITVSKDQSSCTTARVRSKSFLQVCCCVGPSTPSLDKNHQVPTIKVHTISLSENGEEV

[14] = Bioavailability in rat; format: ADME, organism-based; conditions: in vivo

Sequence of Mu-type opioid receptor (P42866 whole entry): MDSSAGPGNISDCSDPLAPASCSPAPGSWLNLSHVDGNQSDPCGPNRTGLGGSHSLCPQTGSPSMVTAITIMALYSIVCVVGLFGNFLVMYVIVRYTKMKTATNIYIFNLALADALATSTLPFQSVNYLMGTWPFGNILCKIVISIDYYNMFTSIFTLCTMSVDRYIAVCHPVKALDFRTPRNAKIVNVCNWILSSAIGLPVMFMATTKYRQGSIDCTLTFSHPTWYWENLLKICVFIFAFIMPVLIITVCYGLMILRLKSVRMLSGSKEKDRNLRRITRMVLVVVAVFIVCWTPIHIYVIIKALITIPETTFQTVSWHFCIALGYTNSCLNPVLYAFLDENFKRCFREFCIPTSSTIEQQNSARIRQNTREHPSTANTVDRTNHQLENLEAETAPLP

**Q.** With `CCC1=C(C(N)=O)C(c2ccc(F)cc2F)N(C(=O)NCCCN2CCC(C#N)(c3ccccc3)CC2)C(=O)N1` (stereo not given) as the compound, how does the Ki [1] read?
**A.** 1280 nM

**Q.** What about the half-life [2] of the same compound?
**A.** 2.3 h

**Q.** And the Kb (Rattus norvegicus [3])?
**A.** 2.2 nM

**Q.** What about the Kb (Canis familiaris [4]) of the same compound?
**A.** 14.2 µg/kg

**Q.** What about the half-life [5] of the same compound?
**A.** 0.4 h

**Q.** And the AD50 (Rattus norvegicus [6])?
**A.** 0.018 mg/kg

**Q.** And the bioavailability [7]?
**A.** 32%

**Q.** What about the Ki [8] of the same compound?
**A.** 610 nM

**Q.** And the Time (Rattus norvegicus [9])?
**A.** 1.5 h

**Q.** What about the Ki (Mu-type opioid receptor) of the same compound?
**A.** 51000 nM

**Q.** What about the Kb (Rattus norvegicus [10]) of the same compound?
**A.** > 1000 nM

**Q.** And the Kb (Canis familiaris [11])?
**A.** >300 µg/kg

**Q.** What about the Ratio [12] of the same compound?
**A.** > 900

**Q.** What about the Ki [13] of the same compound?
**A.** 0.7 nM

**Q.** And the bioavailability [14]?
**A.** 8%
